Biological target: not listed separately
Experiment: Inhibition of N8-acetylspermidine deacetylase in rat liver subcellular extract
Details: read-out: Ki(app)
With `NCCCNCCCCCC(=O)NO` the Ki was 0.001 µM.

Biological target: T1, Acetylpolyamine amidohydrolase (Mycoplana ramosa, UniProt Q48935)
T1 sequence (Q48935 whole entry): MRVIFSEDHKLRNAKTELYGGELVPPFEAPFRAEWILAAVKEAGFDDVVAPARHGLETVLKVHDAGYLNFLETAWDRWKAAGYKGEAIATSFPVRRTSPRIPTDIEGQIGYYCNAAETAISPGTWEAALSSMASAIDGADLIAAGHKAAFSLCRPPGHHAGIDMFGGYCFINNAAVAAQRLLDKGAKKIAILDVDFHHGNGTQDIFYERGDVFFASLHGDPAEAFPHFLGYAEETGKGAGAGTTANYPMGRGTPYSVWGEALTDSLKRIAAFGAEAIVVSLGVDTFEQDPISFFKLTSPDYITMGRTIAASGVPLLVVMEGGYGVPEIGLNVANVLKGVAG
Experiment: Inhibition of Mycoplana ramosa APAH expressed in Escherichia coli BL21 (DE3) using BML-KI104 as substrate after 30 mins by fluorimetric assay
Details: not given
Method in brief: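 Recombinant enzyme purified from E. coli, 250 nM, at 25 °C with 150 μM Fluor-de-Lys acetyl substrate and 0–100 mM inhibitor. Buffer was 25 mM Tris pH 8.2, 137 mM NaCl, 2.7 mM KCl, 1 mM MgCl2, with 100 μM TCEP only for the thiol compound. Stopped at 30 min with 100 μM M344 plus developer. Fluorescence (ex 355/em 460 nm) was read after 45 min. Each concentration was run in triplicate in separate experiments.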
For `CC(=O)CCCCCNCCCN`, the IC50 was 160 µM.
Molecule `NCCCNCCCCCC(=O)NO` has an IC50 of 0.39 µM.
Molecule `NCCCNCCCCCS` has an IC50 of 26 µM.
Work on `CS(=O)(=O)CCCCCNCCCN` yielded an IC50 of 10000 µM.
Molecule `NCCCNCCCCCC(=O)O` has an IC50 of 1800 µM.
`NCCCNCCCCCC(=O)C(F)(F)F` gave an IC50 of 0.27 µM.
Work on `CC(=O)SCCCCCNCCCN` yielded an IC50 of 1900 µM.
In the case of `NCCCNCCCCCB(O)O`, the IC50 is reported as 230 µM.
With `COCC(=O)CCCCCNCCCN` the IC50 was 380 µM.
Work on `CC(=O)SCC(=O)CCCCCNCCCN` yielded an IC50 of 39 µM.

Reference: ChEMBL document CHEMBL2412983, “Synthesis and evaluation of N⁸-acetylspermidine analogues as inhibitors of bacterial acetylpolyamine amidohydrolase” (Bioorg Med Chem, 2013)
